Assay: HCV J6/JFH-1 viral RNA reduction – Huh-7.5 cells, quantitative PCR, fluorescence, counter-screen for HCV core dimerization inhibitor project, late-stage follow-up (AID 485271)
Conditions: Huh-7.5 HCV J6/JFH-1 infection, RT-qPCR viral RNA
Summary of the method: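 Reagent: HCV 2a J6/JFH-1 virus given together with compound. Test system: HCV J6/JFH-1-infected Huh-7.5 cells. Compound: tenfold series, 100 to 0.001 µM. Replication: triplicate wells per compound concentration. Technique: TaqMan RT-qPCR of viral RNA.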

Cc1ccc(Cc2c(C)nc3nc(SCC(=O)NCCCN4CCCCCC4)nn3c2C)cc1
IC50 (time point 1): 6.6 µM
IC50 (time point 2): 12 µM
